From ChEMBL document CHEMBL1955789, “3,4-Diarylpiperidines as potent renin inhibitors” (Bioorg Med Chem Lett, 2012)

Assays:
Renin [1] = biological target: T1, Renin (Homo sapiens, UniProt P00797); assay: Inhibition of human recombinant renin using DNP-Lys-His-Pro-Phe-His-Leu-Val-Ile-His-D,L-Amp as substrate after 3 hrs by fluorimetry
T1 sequence (P00797 whole entry): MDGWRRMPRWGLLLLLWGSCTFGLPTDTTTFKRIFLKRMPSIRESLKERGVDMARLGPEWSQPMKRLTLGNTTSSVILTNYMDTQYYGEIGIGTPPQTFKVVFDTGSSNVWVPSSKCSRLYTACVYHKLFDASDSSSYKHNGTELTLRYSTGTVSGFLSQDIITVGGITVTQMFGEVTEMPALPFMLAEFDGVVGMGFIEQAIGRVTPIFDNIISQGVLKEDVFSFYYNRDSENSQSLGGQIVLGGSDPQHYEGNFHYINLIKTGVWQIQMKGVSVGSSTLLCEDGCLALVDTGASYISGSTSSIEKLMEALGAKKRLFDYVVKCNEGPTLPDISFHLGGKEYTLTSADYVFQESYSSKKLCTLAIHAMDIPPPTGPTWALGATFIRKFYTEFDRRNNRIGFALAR
How it was run: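 Human recombinant renin at 100 pM incubated with or without inhibitor and 6 µM Q-FRET substrate in 50 mM MOPS, 100 mM NaCl, pH 7.4, 0.002% Tween, 37 °C for 3 h. Fluorescence read at 0 and 3 h (ex 328 nm, em 388 nm). Values are means of at least two experiments.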

Renin [2] = biological target: T1, Renin; assay: Inhibition of human recombinant renin using QXL520-Lys-His-Pro-Phe-His-Leu-Val-Ile-His-Lys-(5-FAM) as substrate preincubated for 10 mins prior to substrate addition measure after 1 hr by fluorimetry in the presence of human plasma
How it was run: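 Frozen human EDTA-plasma thawed and centrifuged at 2900 g for 15 min. Recombinant human renin was added to the supernatant at 1 nM nominal, and inhibitor preincubation was 10 min at 37 °C. Q-FRET substrate was added in Tris/EDTA pH 7.2, then incubated 1 h at 37 °C. Fluorescence read at 0 and 1 h (ex 490 nm, em 520 nm). Means of at least two experiments.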

CYP3A4 [3] = biological target: T2, CYP3A4 (Homo sapiens, UniProt P08684); assay: Reversible inhibition of CYP3A4 using testosterone as substrate assessed as remaining activity at 10 uM; type: ADME; conditions: probe testosterone; read-out: Activity
CYP3A4 [4] = biological target: T2, CYP3A4; assay: Time dependent inhibition of CYP3A4 using testosterone as substrate at 10 uM for 30 mins; type: ADME; conditions: probe testosterone
How it was run: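 CYP3A4 conversion of testosterone (250 µM) to 6β-hydroxytestosterone compared before and after a 30 min preincubation with compound in DMSO. Result expressed as percentage activity loss; 0% change means no measurable time-dependent inhibition.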

[5] = biological target: Voltage-gated inwardly rectifying potassium channel KCNH2 (Homo sapiens, UniProt Q12809); assay: Inhibition of human ERG
[6] = Cmax in Sprague-Dawley rat at 30 mg/kg, po and 5 mg/kg, iv; type: ADME, organism-based; conditions: in vivo
[7] = Oral bioavailability in Sprague-Dawley rat at 30 mg/kg; type: ADME, organism-based; conditions: in vivo
[8] = Clearance in Sprague-Dawley rat at 30 mg/kg, po and 5 mg/kg, iv; type: ADME, organism-based; conditions: in vivo
[9] = Half life in Sprague-Dawley rat at 30 mg/kg, po and 5 mg/kg, iv; type: ADME, organism-based; conditions: in vivo
[10] = Volume of distribution at steady state in Sprague-Dawley rat at 30 mg/kg, po and 5 mg/kg, iv; type: ADME, organism-based; conditions: in vivo, read-out: Vdss
[11] = Oral bioavailability in Beagle dog at 3 mg/kg; type: ADME, organism-based, Canis lupus familiaris; conditions: in vivo
[12] = Cmax in Beagle dog at 3 mg/kg, po and 1 mg/kg, iv; type: ADME, organism-based, Canis lupus familiaris; conditions: in vivo
[13] = Clearance in Beagle dog at 3 mg/kg, po and 1 mg/kg, iv; type: ADME, organism-based, Canis lupus familiaris; conditions: in vivo
[14] = Half life in Beagle dog at 3 mg/kg, po and 1 mg/kg, iv; type: ADME, organism-based, Canis lupus familiaris; conditions: in vivo
[15] = Volume of distribution at steady state in Beagle dog at 3 mg/kg, po and 1 mg/kg, iv; type: ADME, organism-based, Canis lupus familiaris; conditions: in vivo, read-out: Vdss
Rattus norvegicus [16] = assay: Antihypertensive activity in rat dTGR model expressing human renin and angiotensinogen assessed as decrease in blood pressure at 10 mg/kg, po; type: functional
Rattus norvegicus [17] = assay: Antihypertensive activity in rat dTGR model expressing human renin and angiotensinogen assessed as time of blood pressure lowering effect at 10 mg/kg, po; type: functional

T2 sequence (P08684 whole entry): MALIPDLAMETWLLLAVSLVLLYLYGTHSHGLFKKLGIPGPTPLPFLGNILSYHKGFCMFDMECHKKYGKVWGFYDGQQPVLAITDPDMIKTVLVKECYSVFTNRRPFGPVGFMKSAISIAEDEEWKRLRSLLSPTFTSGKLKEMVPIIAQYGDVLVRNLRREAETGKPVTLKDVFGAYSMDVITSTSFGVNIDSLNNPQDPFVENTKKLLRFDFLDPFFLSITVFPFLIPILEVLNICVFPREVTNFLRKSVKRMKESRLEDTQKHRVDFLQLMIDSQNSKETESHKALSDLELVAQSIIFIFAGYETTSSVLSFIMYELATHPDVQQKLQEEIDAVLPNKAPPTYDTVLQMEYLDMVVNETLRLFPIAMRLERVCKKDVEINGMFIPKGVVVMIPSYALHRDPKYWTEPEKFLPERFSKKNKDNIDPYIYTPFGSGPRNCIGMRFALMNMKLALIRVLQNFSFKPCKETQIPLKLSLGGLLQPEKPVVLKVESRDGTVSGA
Sequence of Voltage-gated inwardly rectifying potassium channel KCNH2 (Q12809 whole entry): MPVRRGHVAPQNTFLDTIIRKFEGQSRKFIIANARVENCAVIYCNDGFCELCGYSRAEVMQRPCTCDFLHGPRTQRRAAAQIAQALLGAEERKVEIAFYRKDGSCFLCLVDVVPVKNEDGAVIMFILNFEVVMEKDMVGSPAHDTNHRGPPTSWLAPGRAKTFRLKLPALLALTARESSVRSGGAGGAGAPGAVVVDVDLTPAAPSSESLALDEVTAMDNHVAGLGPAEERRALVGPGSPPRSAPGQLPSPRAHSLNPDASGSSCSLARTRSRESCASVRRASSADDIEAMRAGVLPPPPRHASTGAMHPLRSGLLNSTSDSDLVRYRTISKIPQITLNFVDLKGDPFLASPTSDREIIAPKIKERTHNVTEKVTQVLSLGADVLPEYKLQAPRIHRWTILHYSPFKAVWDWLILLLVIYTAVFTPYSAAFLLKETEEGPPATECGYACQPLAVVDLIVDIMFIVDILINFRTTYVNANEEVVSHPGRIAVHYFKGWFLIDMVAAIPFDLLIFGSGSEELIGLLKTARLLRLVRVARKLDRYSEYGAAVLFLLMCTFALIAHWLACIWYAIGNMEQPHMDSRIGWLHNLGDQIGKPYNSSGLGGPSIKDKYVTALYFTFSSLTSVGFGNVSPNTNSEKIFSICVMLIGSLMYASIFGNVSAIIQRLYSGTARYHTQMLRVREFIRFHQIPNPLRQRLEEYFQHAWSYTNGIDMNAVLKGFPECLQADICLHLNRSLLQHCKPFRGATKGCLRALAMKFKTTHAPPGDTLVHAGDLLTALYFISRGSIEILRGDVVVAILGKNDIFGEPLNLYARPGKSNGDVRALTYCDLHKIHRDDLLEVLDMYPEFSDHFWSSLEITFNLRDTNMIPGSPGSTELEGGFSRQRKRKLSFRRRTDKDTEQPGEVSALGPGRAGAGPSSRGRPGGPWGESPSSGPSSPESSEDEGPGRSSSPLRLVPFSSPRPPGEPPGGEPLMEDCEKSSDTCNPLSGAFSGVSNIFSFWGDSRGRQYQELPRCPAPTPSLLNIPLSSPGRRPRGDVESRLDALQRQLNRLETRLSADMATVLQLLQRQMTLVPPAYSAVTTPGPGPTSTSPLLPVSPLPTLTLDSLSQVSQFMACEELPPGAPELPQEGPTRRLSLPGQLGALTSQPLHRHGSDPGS

Row | Structure (SMILES) | IC50 (Renin [1]) [nM] | IC50 (Renin [2]) [nM] | activity at 10 µM (CYP3A4 [3]) [%] | inhibition at 0.5 h, 10 µM (CYP3A4 [4]) [%] | IC50 [5] [nM] | other results
1 | CC(=O)NCCc1ccccc1-c1ccc([C@H]2CNCC[C@@H]2c2ccc(F)c(F)c2)c(Cl)c1 | 0.5 | 7.5 | 98 | 49 | – | –
2 | CC(=O)NCCc1ccccc1-c1ccc([C@H]2CNCC[C@@H]2c2cccnc2)c(Cl)c1 | 1.4 | 3.6 | 98 | 55 | – | –
3 | CC(=O)NCCc1ccccc1-c1ccc([C@H]2CNCC[C@@]23OCc2cc(F)c(F)cc23)c(C)c1 | 0.17 | 1.3 | 88 | 68 | 5100 | –
4 | COCC(F)(F)COCc1ccc([C@@]2(O)CCNC[C@@H]2c2ccc(-c3ccccc3CCNC(C)=O)cc2C)cc1 | – | – | 76 | 37 | 9800 | –
5 | CC(=O)NCCc1ccccc1-c1ccc([C@H]2CNCC[C@@H]2c2ccn(C)c(=O)c2)c(Cl)c1 | – | – | 97 | 0 | 5800 | –
6 | CCC(=O)NCCc1ccccc1-c1ccc([C@H]2CNCC[C@@H]2c2ccn(C)c(=O)c2)c(Cl)c1 | 4.8 | 8 | 92 | 21 | 2800 | –
7 | COC(=O)NCCc1ccccc1-c1ccc([C@H]2CNCC[C@@H]2c2ccn(C)c(=O)c2)c(Cl)c1 | 3.52 | 6.1 | 92 | 46 | – | –
8 | CCOC(=O)NCCc1ccccc1-c1ccc([C@H]2CNCC[C@@H]2c2ccn(C)c(=O)c2)c(Cl)c1 | 11 | 28.2 | 91 | 58 | 3200 | –
9 | COCC(=O)NCCc1ccccc1-c1ccc([C@H]2CNCC[C@@H]2c2ccn(C)c(=O)c2)c(Cl)c1 | 73.8 | 97.4 | – | – | – | –
10 | CC(=O)NCCc1ccccc1-c1ccc([C@H]2CNCC[C@]2(O)c2ccc(F)c(F)c2)c(C)c1 | 0.5 | 4.95 | 87 | 40 | 4200 | –
11 | CC(=O)NCCc1ccccc1-c1ccc([C@H]2CNCC[C@@]23OC(=O)c2cc(F)c(F)cc23)c(C)c1 | 0.14 | 1.6 | 80 | 88 | 12900 | –
12 | COC[C@H](C)COCc1ccc([C@@]2(O)CCNC[C@@H]2c2ccc(-c3ccccc3CCNC(C)=O)cc2C)cc1 | – | – | 88 | 72 | 9000 | –
13 | CC(=O)NCCc1ccccc1-c1ccc([C@@H](CN)Cc2ccc(OCCOc3c(Cl)cc(C)cc3Cl)cc2)c(C)c1.Cl | – | – | 53 | 74 | – | Cmax [6]: 440 nM
14 | CC(=O)NCCc1ccccc1-c1ccc([C@H]2CNCC[C@@H]2c2ccn(C)c(=O)c2)c(Cl)c1.Cl | – | – | – | – | – | bioavailability [7]: 12%; Cmax [6]: 450 nM; clearance [8]: 115 mL/min/kg; half-life [9]: 4 h; Vd [10]: 25 L/kg; bioavailability [11]: 30%; Cmax [12]: 350 nM; clearance [13]: 24 mL/min/kg; half-life [14]: 6.2 h; Vd [15]: 4.6 L/kg; Activity (Rattus norvegicus [16]): 32 mmHg; Time (Rattus norvegicus [17]): 24 h
